Measurements published in ChEMBL document CHEMBL1155308, “Metallo-beta-lactamase inhibitory activity of phthalic acid derivatives” (Bioorg Med Chem Lett, 2009).

Assay: Inhibition of carbapenems-resistant Pseudomonas aeruginosa MSC15369 metallo-beta-lactamase IMP-1 expressed in Escherichia coli after 20 mins by spectrophotometry
Procedure, shortened: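 IMP-1 purified from cell extracts by Ni-NTA; 1.0 nM enzyme in 50 mM HEPES pH 7.5 with 100 µM ZnSO4 and 20 µg/ml BSA, preincubated with inhibitor 20 min at room temperature; nitrocefin substrate, initial velocity read at 490 nm; IC50 determined.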

**Q.** With `O=C(O)c1cccc(-c2cccc(O)c2)c1C(=O)O` as the compound, how does the IC50 read?
**A.** 1.75 µM

**Q.** Which IC50 does the source give for `O=C(O)c1cccc(-c2ccc(O)cc2)c1C(=O)O` here?
**A.** 1.55 µM

**Q.** Which IC50 does the source give for `O=C(O)c1cccc(CCCO)c1C(=O)O` here?
**A.** 13.2 µM

**Q.** Which IC50 does the source give for `CC(C)(C)c1ccc(C(=O)O)c(C(=O)O)c1` here?
**A.** > 300 µM

**Q.** Which IC50 does the source give for `Cc1cccc(C(=O)O)c1C(=O)O` here?
**A.** 160 µM

**Q.** With `O=C(O)c1cccc(-c2ccccc2)c1C(=O)O` as the compound, how does the IC50 read?
**A.** 0.968 µM

**Q.** Which IC50 does the source give for `O=C(O)c1cccc(-c2ccccc2O)c1C(=O)O` here?
**A.** 2.44 µM

**Q.** Which IC50 does the source give for `O=C(O)c1cccc(-c2cccc(C(=O)O)c2C(=O)O)c1` here?
**A.** 17.9 µM

**Q.** For `CCCCc1ccc(C(=O)O)c(C(=O)O)c1C`, which IC50 is on record?
**A.** 16 µM

**Q.** For `CCCCc1ccc(C(=O)O)c(C(=O)O)c1`, which IC50 is on record?
**A.** 243 µM

**Q.** Which IC50 does the source give for `Cc1ccc(C(=O)O)c(C(=O)O)c1` here?
**A.** > 300 µM

**Q.** Which IC50 does the source give for `O=C(O)c1ccc(-c2ccccc2)cc1C(=O)O` here?
**A.** > 300 µM

**Q.** With `O=C(O)c1ccc(-c2cccc(C(=O)O)c2C(=O)O)cc1` as the compound, how does the IC50 read?
**A.** 2.25 µM

**Q.** For `O=C(O)c1ccccc1-c1cccc(C(=O)O)c1C(=O)O`, which IC50 is on record?
**A.** 207 µM

**Q.** Which IC50 does the source give for `O=C(O)c1ccccc1C(=O)O` [PHTHALIC ACID] here?
**A.** > 100 µM
